Data set [1] is described as follows: Inhibition of 5-FAM tracer binding to WDR5 delta23 mutant (24 to 334 residues) (unknown origin) expressed in Escherichia coli Rosetta 2 (DE3) cells after 3 hrs by fluorescence polarization assay. Also on record: species or system Homo sapiens. Background: In fluorescence polarisation assays a small probe gives low polarisation when free and higher when bound to something large.

The test system of data set [2] is MV4-11. The data set is described as follows: Cytotoxicity against human MV4-11 cells harboring MLL-AF4 fusion protein assessed as cell growth inhibition at 0.69 uM after 4 days by WST8 assay. Format: functional. The settings on record: MV4-11, 96 h, read-out: GI. (In general: Tetrazolium dyes change colour on reduction, which living cells bring about.)
The subject of data set [3] is MOLM-13. Kind of data set: Cytotoxicity against human MOLM13 cells harboring MLL-AF9 fusion protein assessed as cell growth inhibition at 0.10 uM after 7 days by WST8 assay. Format: functional. The settings on record: MOLM-13, 168 h, read-out: GI.
The target of data set [4] is Histone-lysine N-methyltransferase 2B (Homo sapiens) (UniProt Q9UMN6). Kind of data set: Inhibition of MLL2 (unknown origin) H3K4 methyltransferase activity using biotinyl-H3 peptide (1 to 21 residues) and using [3H]-S adenosylmethionine as methyl donor up to 100 uM after 1 hr by scintillation counting.
Histone-lysine N-methyltransferase 2B (Homo sapiens), sequence (Q9UMN6 whole entry, the tested form may be a part): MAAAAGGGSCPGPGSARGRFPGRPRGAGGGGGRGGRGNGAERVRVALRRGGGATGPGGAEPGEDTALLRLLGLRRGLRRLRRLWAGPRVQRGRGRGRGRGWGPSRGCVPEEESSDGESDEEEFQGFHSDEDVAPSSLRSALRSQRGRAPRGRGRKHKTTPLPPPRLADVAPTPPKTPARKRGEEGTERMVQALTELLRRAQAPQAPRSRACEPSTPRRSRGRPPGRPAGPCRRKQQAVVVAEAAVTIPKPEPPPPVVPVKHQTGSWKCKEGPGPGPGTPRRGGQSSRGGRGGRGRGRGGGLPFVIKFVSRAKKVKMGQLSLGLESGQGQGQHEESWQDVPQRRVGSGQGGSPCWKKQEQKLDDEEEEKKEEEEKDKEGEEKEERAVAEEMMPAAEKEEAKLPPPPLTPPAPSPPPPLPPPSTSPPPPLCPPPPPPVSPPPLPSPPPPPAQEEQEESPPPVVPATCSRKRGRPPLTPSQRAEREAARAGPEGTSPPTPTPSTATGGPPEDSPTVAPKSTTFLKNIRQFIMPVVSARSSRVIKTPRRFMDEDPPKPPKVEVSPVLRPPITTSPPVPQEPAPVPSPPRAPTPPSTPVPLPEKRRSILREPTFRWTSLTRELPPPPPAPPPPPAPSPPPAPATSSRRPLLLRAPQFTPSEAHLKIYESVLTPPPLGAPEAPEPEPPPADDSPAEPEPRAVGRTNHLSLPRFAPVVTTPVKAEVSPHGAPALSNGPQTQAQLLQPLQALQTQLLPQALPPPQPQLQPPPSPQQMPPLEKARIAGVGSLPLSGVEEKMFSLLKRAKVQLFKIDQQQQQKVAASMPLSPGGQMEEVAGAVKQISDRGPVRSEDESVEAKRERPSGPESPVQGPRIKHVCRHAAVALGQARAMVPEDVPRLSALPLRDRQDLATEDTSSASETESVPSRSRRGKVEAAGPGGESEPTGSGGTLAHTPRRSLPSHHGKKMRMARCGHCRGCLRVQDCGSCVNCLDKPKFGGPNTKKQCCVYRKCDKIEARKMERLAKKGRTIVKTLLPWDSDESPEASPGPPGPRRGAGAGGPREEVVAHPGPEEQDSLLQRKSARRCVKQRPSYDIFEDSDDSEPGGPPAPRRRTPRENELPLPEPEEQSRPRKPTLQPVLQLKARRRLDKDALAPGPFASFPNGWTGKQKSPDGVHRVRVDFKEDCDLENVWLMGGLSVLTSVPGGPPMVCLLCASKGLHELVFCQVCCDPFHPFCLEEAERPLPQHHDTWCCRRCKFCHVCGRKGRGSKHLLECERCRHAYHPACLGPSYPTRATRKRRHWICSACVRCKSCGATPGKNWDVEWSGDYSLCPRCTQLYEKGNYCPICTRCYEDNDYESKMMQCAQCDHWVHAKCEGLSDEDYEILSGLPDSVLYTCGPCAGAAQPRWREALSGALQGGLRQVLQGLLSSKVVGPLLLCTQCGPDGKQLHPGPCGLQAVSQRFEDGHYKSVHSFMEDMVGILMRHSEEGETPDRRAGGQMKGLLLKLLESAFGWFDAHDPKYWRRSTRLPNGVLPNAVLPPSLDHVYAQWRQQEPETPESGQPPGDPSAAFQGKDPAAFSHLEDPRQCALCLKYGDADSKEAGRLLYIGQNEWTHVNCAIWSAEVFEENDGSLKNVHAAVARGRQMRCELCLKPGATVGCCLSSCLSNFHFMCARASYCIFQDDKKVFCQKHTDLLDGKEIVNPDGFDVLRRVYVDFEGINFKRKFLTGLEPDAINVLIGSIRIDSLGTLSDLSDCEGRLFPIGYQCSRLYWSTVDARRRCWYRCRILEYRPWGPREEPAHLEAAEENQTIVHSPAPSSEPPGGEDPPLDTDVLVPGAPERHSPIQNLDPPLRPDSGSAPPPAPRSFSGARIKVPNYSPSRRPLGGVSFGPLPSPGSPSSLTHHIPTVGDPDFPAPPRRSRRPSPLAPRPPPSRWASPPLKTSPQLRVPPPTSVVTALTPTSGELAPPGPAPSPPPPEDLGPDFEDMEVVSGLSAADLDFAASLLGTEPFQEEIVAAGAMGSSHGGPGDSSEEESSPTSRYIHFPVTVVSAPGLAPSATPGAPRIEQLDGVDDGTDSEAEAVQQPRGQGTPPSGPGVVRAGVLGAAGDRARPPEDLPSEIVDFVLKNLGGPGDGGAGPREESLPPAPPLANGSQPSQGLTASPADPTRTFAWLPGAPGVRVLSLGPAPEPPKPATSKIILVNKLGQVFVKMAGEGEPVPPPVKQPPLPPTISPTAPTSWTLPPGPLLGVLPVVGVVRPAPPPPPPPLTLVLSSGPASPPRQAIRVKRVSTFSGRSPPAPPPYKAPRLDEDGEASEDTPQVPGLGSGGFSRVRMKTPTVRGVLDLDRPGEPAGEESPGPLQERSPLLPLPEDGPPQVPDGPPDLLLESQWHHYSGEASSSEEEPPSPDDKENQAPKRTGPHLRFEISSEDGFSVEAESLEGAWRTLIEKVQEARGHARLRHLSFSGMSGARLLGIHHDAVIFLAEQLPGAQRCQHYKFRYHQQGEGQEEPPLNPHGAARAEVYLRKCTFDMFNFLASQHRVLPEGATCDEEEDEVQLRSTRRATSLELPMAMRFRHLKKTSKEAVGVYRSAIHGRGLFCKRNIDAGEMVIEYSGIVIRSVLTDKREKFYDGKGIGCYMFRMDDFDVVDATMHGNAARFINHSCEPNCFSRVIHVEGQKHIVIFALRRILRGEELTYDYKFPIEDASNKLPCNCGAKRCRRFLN
The nature of data set [5]: Stability of compound in cell culture media at 0.5 mM after 7 days by Waters ACQUITY UPLC analysis.
Data set [6] concerns MV4-11. The data set is described as follows: Cytotoxicity against human MV4-11 cells harboring MLL-AF4 fusion protein assessed as cell growth inhibition after 4 days by WST8 assay. Format: functional, cell-based. The settings on record: MV4-11, 96 h. In a few lines: (§1)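 Cells (MOLM-13 with MLL-AF9, MV4-11 with MLL-AF4, HL-60 with no MLL fusion) seeded at 1 × 10^4 cells/well and exposed to a range of inhibitor concentrations for 4 days, with 0.2% DMSO final in the medium. Viability was read by WST-8 kit. Three independent experiments, each in triplicate.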

The target in data set [7] is Histone-lysine N-methyltransferase 2D (Homo sapiens) (UniProt O14686). The data set is described as follows: Inhibition of MLL4 (unknown origin) H3K4 methyltransferase activity using biotinyl-H3 peptide (1 to 21 residues) and using [3H]-S adenosylmethionine as methyl donor up to 100 uM after 1 hr by scintillation counting.
For data set [8], the target named is MLL1-ASH2L/RbBP5/WDR5/DPY30 (Homo sapiens, UniProt P61964). The data set is described as follows: Inhibition of human N-terminal GST-tagged MLL1 (3735 to 3973 residues) interaction with human full length N-terminal 6xHis-tagged ASH2L/N-terminal 6xHis-tagged human full length RbBP5/human N-terminal 6xHis-tagged WDR5/human full length N-terminal 6xHis-tagged DPY30 assessed as decrease in H3K4me1-2 methylation preincubated for 30 mins followed by SAM/nucleosome mixture addition measured after 120 mins in absence of light by AlphaLISA assay. Format: protein assay. (Alpha assays give light when donor and acceptor beads are brought close together.)

The test system of data set [9] is MOLM-13. The data set is described as follows: Cytotoxicity against human MOLM13 cells harboring MLL-AF9 fusion protein assessed as cell growth inhibition at 0.38 uM after 4 days by WST8 assay. Format: functional. The settings on record: MOLM-13, 96 h, read-out: GI.
A short description of data set [10]: Selectivity ratio of IC50 for human HL60 cells lacking MLL translocation to IC50 for human MOLM13 cells harboring MLL-AF9 fusion protein.
Data set [11] deals with Histone-lysine N-methyltransferase 2C (Homo sapiens) (UniProt Q8NEZ4). The data set is described as follows: Inhibition of MLL3 (unknown origin) H3K4 methyltransferase activity using biotinyl-H3 peptide (1 to 21 residues) and using [3H]-S adenosylmethionine as methyl donor up to 100 uM after 1 hr by scintillation counting.
Data set [12] in a line: Selectivity ratio of IC50 for human HL60 cells lacking MLL translocation to IC50 for human MV4-11 cells harboring MLL-AF4 fusion protein.
Data set [13] has as its system MV4-11. The data set is described as follows: Cytotoxicity against human MV4-11 cells harboring MLL-AF4 fusion protein assessed as cell growth inhibition after 7 days by WST8 assay. Format: functional, cell-based. As to conditions: MV4-11, 168 h. Put shortly: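 MV4-11 cells (MLL-AF4) plated at 5 × 10^4 cells/mL and treated with the compound. WST-8 viability was read on day 4. Then 10% of viable cells were moved to fresh medium with the same compound concentrations and cultured 3 more days. The day-7 read was also by WST-8.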

Data set [14] concerns the target Histone-lysine N-methyltransferase SETD1A (Homo sapiens) (UniProt O15047). Kind of data set: Inhibition of SET1a (unknown origin) H3K4 methyltransferase activity using biotinyl-H3 peptide (1 to 21 residues) and using [3H]-S adenosylmethionine as methyl donor up to 100 uM after 1 hr by scintillation counting.
Data set [15] addresses Histone-lysine N-methyltransferase SETD1B (Homo sapiens) (UniProt Q9UPS6). Kind of data set: Inhibition of […] (unknown origin) H3K4 methyltransferase activity using biotinyl-H3 peptide (1 to 21 residues) and using [3H]-S adenosylmethionine as methyl donor up to 100 uM after 1 hr by scintillation counting.
The nature of data set [16]: Half life in mouse microsomes. Format: ADME, Microsome.
Data set [17] in a line: Half life in human microsomes. Format: ADME, Microsome.
Data set [18] can be described thus: Half life in rat microsomes. Format: ADME, Microsome.
The subject of data set [19] is MOLM-13. Kind of data set: Cytotoxicity against human MOLM13 cells harboring MLL-AF9 fusion protein assessed as cell growth inhibition after 4 days by WST8 assay. The format is functional, cell-based. As to conditions: MOLM-13, 96 h. In a few lines:
as §1

The next data set concerns HL-60. The data set is described as follows: Cytotoxicity against human HL60 cells lacking MLL translocation assessed as cell growth inhibition after 4 days by WST8 assay. Format: cell-based. As to conditions: HL-60, 96 h. Put shortly: as §1
For data set [20], the system named is MOLM-13. Kind of data set: Cytotoxicity against human MOLM13 cells harboring MLL-AF9 fusion protein assessed as cell growth inhibition after 7 days by WST8 assay. The format is functional, cell-based. The settings on record: MOLM-13, 168 h. Put shortly:
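Long-term treatment of MOLM-13 plated at 5 × 10^4 cells/mL. Viability measured by WST-8 on day 4. Then 10% of viable cells were moved to fresh medium at the same compound concentration and cultured 3 more days, with viability read again on day 7.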

In data set [21] the test system is MV4-11. Kind of data set: Cytotoxicity against human MV4-11 cells harboring MLL-AF4 fusion protein assessed as cell growth inhibition at […] after 7 days by WST8 assay. The format is functional. The settings on record: MV4-11, 168 h, read-out: GI.

The structures appear in SMILES notation. Calls of active or inactive are those of the source.

Histone-lysine N-methyltransferase SETD1A (Homo sapiens), sequence (O15047 whole entry, the tested form may be a part): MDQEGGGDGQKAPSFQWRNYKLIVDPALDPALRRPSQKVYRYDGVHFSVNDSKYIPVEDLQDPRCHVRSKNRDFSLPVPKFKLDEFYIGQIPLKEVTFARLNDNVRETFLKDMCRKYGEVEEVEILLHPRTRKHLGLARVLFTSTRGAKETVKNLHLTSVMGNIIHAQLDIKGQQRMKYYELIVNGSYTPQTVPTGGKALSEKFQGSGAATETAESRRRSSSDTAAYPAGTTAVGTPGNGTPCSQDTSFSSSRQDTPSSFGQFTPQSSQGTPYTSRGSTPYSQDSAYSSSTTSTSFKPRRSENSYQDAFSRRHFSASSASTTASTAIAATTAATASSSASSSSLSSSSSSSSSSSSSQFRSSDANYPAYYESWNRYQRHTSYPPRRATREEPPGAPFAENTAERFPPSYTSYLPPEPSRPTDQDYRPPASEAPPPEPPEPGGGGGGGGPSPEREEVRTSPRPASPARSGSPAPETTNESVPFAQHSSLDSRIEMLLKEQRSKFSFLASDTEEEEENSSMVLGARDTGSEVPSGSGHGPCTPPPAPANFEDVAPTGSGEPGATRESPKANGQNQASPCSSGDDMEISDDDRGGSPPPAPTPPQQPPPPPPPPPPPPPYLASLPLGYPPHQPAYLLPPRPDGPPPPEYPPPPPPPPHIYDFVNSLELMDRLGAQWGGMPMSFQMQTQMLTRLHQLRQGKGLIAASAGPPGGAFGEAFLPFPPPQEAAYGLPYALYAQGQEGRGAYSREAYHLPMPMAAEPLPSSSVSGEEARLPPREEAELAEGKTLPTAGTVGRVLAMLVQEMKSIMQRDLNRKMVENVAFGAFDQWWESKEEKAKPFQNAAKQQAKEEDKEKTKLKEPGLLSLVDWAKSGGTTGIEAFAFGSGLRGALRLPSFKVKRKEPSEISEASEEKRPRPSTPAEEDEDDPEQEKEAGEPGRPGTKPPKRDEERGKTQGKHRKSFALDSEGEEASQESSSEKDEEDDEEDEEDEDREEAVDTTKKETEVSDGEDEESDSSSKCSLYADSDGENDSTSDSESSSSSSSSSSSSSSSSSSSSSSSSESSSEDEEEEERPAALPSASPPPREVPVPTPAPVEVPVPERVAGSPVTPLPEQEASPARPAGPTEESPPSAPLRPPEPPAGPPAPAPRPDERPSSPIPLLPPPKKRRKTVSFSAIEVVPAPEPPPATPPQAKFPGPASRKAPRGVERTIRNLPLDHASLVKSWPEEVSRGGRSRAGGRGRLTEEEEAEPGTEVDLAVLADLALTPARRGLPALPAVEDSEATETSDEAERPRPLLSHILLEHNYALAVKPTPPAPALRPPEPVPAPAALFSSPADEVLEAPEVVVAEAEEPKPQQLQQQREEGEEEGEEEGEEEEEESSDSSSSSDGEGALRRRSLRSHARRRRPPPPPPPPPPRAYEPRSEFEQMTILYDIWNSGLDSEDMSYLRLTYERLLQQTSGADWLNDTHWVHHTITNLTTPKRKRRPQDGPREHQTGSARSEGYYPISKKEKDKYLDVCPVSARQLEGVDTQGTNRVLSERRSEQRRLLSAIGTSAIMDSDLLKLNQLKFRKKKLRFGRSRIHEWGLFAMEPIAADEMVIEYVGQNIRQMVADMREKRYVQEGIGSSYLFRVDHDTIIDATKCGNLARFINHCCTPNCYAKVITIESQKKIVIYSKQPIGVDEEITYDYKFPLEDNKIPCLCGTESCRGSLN

Usually IC50 stands for the concentration that gives 50% inhibition. A word on the Ki: it is the dissociation constant of the complex between target and ligand, obtained from inhibition or displacement. As a reminder, the half-life is the time needed for the level to fall by half in the phase considered. As for `CC[C@@H]1NC(=O)[C@H](CCCNC(=N)NC)NC(=O)[C@](C)(NC(=O)C(C)C)CCNC(=O)[C@@H](c2ccccc2)NC1=O.O=C(O)C(F)(F)F`, the concentration for half-maximal inhibition (IC50) worked out at 0.9 nM in data set [1]; 250 nM with MV4-11 [6]; 12.7 nM in data set [8]; 290 nM with MV4-11 [13]; 210 nM with MOLM-13 [19]; 8560 nM in the data set with HL-60. Further, the IC50 in the data set on MOLM-13 [20] was determined as 100 nM. In addition, the Ki in data set [1] was below 1 nM. In addition, the inhibition of growth at 0.69 µM with MV4-11 [2] is 75%. Moreover, the inhibition of growth at 0.1 µM in the data set with MOLM-13 [3] was above 95%. Besides, the inhibition result in data set [4], in data set [7], in data set [11], in data set [14] and in data set [15] was “inactive” in each case. For the same molecule, the Stability entry in data set [5] is listed as “Stable”. The inhibition of growth at 0.38 µM in the data set on MOLM-13 [9] came to 75%. The “Ratio IC50” value in data set [10] and in data set [12] was above 30 in each case. The half-life in data set [16], in data set [17] and in data set [18] was above 1 h in each case. Further, the inhibition of growth at […] in the data set on MV4-11 [21] was above 95%.

The values above are taken from ChEMBL document CHEMBL4014355 (J Med Chem, 2017).
